{
  "source": "ChEMBL document CHEMBL4002590",
  "about": "“Design and Synthesis of a Pan-Janus Kinase Inhibitor Clinical Candidate (PF-06263276) Suitable for Inhaled and Topical Delivery for the Treatment of Inflammatory Diseases of the Lungs and Skin” (J Med Chem, 2017)",
  "key": {"[1]": {"molecular_target": "Acetylcholinesterase (Homo sapiens) (UniProt P22303)", "sequence (P22303 whole entry)": "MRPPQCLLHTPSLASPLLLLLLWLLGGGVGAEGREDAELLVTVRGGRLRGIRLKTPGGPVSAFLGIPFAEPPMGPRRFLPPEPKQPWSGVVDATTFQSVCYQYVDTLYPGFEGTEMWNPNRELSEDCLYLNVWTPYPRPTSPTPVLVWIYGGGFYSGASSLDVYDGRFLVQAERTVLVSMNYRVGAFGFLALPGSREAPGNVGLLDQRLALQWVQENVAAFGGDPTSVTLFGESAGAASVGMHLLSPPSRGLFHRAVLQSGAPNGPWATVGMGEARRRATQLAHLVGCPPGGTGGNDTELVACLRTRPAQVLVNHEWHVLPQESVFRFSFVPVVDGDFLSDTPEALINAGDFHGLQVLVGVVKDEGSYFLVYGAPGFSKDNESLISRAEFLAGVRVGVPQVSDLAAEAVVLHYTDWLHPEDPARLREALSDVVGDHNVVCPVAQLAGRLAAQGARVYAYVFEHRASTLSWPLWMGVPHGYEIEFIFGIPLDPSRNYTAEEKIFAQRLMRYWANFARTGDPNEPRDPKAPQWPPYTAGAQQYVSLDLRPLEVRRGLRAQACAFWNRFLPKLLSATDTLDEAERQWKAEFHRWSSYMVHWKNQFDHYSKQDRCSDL", "assay": "Inhibition of recombinant human acetylcholinesterase expressed in HEK-293 cells at 10 uM using acetylthiocholine substrate after 30 mins by photometry", "type": "cell-based", "procedure,_shortened": "(§1)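 Single-point screen at 10 μM within a broad panel of radioligand binding and enzyme inhibition assays covering receptors, transporters, enzymes and ion channels.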"}, "[2]": {"molecular_target": "Vascular endothelial growth factor receptor 2 (Homo sapiens) (UniProt P35968)", "assay": "Inhibition of recombinant human KDR kinase expressed in insect Sf21 cells at 10 uM using Ulight-CAGAGAIETDKEYYTVKD as substrate after 60 mins by LANCE assay", "procedure,_shortened": "as §1"}, "Canis familiaris [3]": {"tested_on": "Canis familiaris", "assay": "Intrinsic clearance in dog at 0.1 mg/kg, iv administered as 30 mins infusion", "type": "ADME, organism-based, Canis lupus familiaris", "conditions": "in vivo, 0.5 h"}, "[4]": {"assay": "Chemical stability in pH 8 solution at 40 degC after 1 to 2 days", "type": "physicochemical", "conditions": "buffer", "procedure,_shortened": "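Hydrolytic stability followed over 1–2 days at pH 8.0 and 40 °C; percent degradation recorded.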"}, "[5]": {"assay": "Volume of distribution at steady state in rat at 0.5 mg/kg, iv", "type": "ADME, organism-based", "conditions": "in vivo, read-out: Vdss"}, "[6]": {"assay": "Terminal half life in iv dosed rat at 0.5 mg/kg", "type": "ADME, organism-based", "conditions": "in vivo, read-out: beta t1/2 (converted)"}, "[7]": {"assay": "Plasma protein binding in dog at 0.1 mg/kg, iv administered as 30 mins infusion", "type": "ADME, organism-based, Canis lupus familiaris", "conditions": "read-out: PPB"}, "Janus Kinase (JAK)": {"molecular_target": "Janus Kinase (JAK) (Homo sapiens, UniProt P52333+P23458+O60674+P29597)"}, "Mus musculus [8]": {"tested_on": "Mus musculus", "assay": "In vivo inhibition of JAK2/TYK2 in Balb/c mouse model of IL-23 induced inflammation assessed as reduction of ear swelling pretreated topically as 4 % solution bid on ear for 12 consecutive days followed by IL-23 stimulation at 2 hrs post compound treatment on day 2, 4, 7, 9 and 11", "type": "functional", "procedure,_shortened": "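Mouse ear dermal model: compound applied topically as a 4% solution in propylene glycol 30, PEG400 30, dimethyl isosorbide 10, glycerin 25.9, BHA 0.1 (% wt/wt); repeated IL-23 ear injections, with ear swelling followed over 11 days.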"}, "[9]": {"assay": "Terminal half life in dog at 0.1 mg/kg, iv administered as 30 mins infusion", "type": "ADME, organism-based, Canis lupus familiaris", "conditions": "in vivo, read-out: beta t1/2 (converted)"}, "Mus musculus [10]": {"tested_on": "Mus musculus", "assay": "Effect on nerve activation in mouse up to 2 mg inhalation administered as micelle vehicle to delta fiber sensory nerve preparation", "conditions": "in vivo, inhaled_or_intranasal", "procedure,_shortened": "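Mouse A delta fiber sensory nerve preparation given up to 2 mg in 400 μL of micelle vehicle; nerve activation recorded.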"}, "[11]": {"molecular_target": "T1, Tyrosine-protein kinase JAK2 (Homo sapiens, UniProt O60674)", "T1 sequence (O60674 whole entry)": "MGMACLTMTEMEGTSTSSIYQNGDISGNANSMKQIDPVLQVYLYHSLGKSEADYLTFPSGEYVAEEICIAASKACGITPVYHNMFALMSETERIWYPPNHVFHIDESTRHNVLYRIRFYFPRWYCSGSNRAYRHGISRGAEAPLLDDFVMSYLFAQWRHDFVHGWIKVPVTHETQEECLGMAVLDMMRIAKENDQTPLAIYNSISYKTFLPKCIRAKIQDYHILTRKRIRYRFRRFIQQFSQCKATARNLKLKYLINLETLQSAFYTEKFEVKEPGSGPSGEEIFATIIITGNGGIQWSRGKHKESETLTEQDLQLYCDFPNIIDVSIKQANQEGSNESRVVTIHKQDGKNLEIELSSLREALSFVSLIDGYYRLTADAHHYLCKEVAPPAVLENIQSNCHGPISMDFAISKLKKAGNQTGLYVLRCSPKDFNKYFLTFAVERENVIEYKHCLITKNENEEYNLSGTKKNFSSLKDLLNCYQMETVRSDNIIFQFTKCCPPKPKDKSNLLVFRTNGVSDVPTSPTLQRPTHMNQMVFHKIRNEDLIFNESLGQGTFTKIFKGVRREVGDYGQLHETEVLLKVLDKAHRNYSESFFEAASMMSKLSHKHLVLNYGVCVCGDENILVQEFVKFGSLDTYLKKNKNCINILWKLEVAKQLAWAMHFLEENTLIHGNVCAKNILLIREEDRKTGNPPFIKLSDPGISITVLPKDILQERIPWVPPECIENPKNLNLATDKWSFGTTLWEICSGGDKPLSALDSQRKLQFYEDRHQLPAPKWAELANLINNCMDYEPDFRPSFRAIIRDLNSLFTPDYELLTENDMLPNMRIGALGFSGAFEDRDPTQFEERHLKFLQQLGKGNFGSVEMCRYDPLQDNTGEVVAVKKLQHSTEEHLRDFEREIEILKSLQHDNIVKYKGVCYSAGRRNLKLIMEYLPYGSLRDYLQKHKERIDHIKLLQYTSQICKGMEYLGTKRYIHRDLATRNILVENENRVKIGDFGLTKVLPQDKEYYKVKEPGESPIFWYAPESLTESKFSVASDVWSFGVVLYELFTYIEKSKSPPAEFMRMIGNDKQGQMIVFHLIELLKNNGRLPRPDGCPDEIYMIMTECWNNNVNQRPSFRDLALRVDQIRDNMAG"}, "[12]": {"molecular_target": "Tyrosine-protein kinase ABL1 (Homo sapiens) (UniProt P00519)", "sequence (P00519 whole entry)": "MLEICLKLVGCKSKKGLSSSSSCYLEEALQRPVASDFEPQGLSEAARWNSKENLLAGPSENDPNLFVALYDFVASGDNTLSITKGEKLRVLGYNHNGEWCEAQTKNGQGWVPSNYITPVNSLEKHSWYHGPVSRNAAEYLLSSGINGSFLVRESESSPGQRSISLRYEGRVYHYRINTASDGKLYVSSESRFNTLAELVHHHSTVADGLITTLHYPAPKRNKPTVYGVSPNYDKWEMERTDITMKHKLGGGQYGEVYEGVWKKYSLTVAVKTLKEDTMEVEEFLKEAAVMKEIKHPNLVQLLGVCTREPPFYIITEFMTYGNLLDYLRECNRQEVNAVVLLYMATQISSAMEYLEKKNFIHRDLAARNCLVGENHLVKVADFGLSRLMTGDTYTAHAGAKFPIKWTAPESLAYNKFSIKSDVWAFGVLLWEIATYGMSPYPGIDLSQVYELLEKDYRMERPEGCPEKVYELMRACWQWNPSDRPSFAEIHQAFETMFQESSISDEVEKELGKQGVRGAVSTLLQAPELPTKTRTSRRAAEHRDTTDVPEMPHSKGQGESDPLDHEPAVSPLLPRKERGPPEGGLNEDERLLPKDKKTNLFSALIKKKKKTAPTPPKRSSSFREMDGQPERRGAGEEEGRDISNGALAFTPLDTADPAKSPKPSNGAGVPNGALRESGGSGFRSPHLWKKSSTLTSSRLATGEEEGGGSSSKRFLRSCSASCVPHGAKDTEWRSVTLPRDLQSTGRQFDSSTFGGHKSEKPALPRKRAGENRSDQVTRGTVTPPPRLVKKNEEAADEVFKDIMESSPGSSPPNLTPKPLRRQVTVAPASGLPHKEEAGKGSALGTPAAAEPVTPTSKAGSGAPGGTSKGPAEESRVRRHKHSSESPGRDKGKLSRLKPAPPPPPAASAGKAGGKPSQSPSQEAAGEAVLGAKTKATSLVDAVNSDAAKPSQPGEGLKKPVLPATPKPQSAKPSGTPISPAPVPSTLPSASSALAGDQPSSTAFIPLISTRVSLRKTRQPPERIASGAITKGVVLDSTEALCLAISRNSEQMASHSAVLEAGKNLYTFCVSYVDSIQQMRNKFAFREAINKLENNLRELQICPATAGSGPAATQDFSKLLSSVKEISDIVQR", "assay": "Inhibition of recombinant human Abl kinase expressed in insect cells at 10 uM using Ulight-TK peptide substrate after 30 mins by LANCE method", "procedure,_shortened": "as §1"}, "JAK2/JAK1 (Homo sapiens)": {"molecular_target": "JAK2/JAK1 (Homo sapiens) (UniProt P23458+O60674)"}, "[13]": {"assay": "Volume of distribution at steady state in dog at 0.1 mg/kg, iv administered as 30 mins infusion", "type": "ADME, organism-based, Canis lupus familiaris", "conditions": "in vivo, read-out: Vdss"}, "[14]": {"assay": "Chemical stability in pH 8 solution at 40 degC up to 6 weeks", "type": "physicochemical", "conditions": "buffer, pH 8, 1008 h"}, "Mus musculus [15]": {"tested_on": "Mus musculus", "assay": "In vivo inhibition of JAK2 homodimer in Balb/c mouse assessed as inhibition of GM-CSF induced STAT5 phosphorylation in blood at 10 ug, it for 12 consecutive days", "type": "functional, organism-based", "procedure,_shortened": "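After i.t. dosing in mouse, GM-CSF-induced phosphorylated STAT5 measured in blood; percent inhibition ± 95% CI from geometric means versus vehicle groups; N = 3.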"}, "[16]": {"assay": "Oral bioavailability in rat at 1 mg/kg", "type": "ADME, organism-based", "conditions": "in vivo"}, "Rattus norvegicus [17]": {"tested_on": "Rattus norvegicus", "assay": "Intrinsic clearance in rat at 0.5 mg/kg, iv", "type": "ADME, organism-based", "conditions": "in vivo"}, "[18]": {"molecular_target": "T1, Tyrosine-protein kinase JAK2", "assay": "Inhibition of GST tagged human recombinant JAK2 catalytic domain expressed in baculovirus using peptide substrate preincubated for 60 mins followed by substrate addition and measured after 60 mins by microfluidic assay", "procedure,_shortened": "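Caliper microfluidic assay of peptide-substrate phosphorylation by the relevant JAK enzyme, run at 1 mM ATP; IC50 values are geometric means of at least three determinations.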"}, "[19]": {"molecular_target": "Alpha-2B adrenergic receptor (Homo sapiens) (UniProt P18089)", "sequence (P18089 whole entry)": "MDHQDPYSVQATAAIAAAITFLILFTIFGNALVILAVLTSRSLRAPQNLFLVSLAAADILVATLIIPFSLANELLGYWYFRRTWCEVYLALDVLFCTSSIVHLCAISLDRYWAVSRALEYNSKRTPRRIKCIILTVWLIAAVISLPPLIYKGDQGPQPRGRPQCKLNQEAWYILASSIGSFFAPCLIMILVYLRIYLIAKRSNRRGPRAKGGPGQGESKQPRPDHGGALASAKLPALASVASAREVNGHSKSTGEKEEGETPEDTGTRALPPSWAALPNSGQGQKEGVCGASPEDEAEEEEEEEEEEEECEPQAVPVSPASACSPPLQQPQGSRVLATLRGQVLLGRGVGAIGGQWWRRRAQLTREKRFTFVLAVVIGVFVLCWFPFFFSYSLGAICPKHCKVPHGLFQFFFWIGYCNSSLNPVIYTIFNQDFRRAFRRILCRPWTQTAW", "assay": "Antagonist activity at recombinant human alpha 2B adrenergic receptor expressed in HEK293 cells assessed as inhibition of dexmedetomidine-induced cAMP accumulation at 10 uM after 30 mins by HTRF method", "type": "functional, cell-based"}, "[20]": {"assay": "Lipophilicity, logD of the compound by shake flask method", "type": "physicochemical", "conditions": "octanol/water", "procedure,_shortened": "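log D measured by the shake flask method.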"}, "Rattus norvegicus [21]": {"organism": "Rattus norvegicus", "assay": "Displacement of [3H]batrachotoxinin from rat cerebral cortex sodium channel site-2 at 10 uM after 60 mins by scintillation counting method relative to control", "procedure,_shortened": "as §1"}, "Rattus norvegicus [22]": {"tested_on": "Rattus norvegicus", "assay": "Genotoxicity in iv dosed rat after 7 days by peripheral blood micronucleus assay", "type": "toxicity, organism-based", "conditions": "in vivo, 168 h"}, "[23]": {"molecular_target": "Aurora kinase A (Homo sapiens) (UniProt O14965)", "sequence (O14965 whole entry)": "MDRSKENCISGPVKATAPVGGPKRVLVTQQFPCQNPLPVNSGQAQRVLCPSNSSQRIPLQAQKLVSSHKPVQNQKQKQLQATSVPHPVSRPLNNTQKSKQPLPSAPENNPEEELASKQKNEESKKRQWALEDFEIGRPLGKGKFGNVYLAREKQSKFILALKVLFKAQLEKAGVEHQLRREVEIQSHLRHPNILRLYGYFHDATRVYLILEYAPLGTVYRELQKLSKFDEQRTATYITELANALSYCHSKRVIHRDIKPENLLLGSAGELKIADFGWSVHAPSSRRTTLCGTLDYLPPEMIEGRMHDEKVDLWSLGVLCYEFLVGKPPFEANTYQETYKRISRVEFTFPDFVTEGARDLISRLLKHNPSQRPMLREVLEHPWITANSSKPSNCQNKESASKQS", "assay": "Inhibition of recombinant human AurA/Aur 2 kinase expressed in insect Sf21 cells at 10 uM using Ulight-RRRSLLE substrate after 15 mins by LANCE assay", "procedure,_shortened": "as §1"}, "[24]": {"molecular_target": "5-hydroxytryptamine receptor 7 (Homo sapiens) (UniProt P34969)", "sequence (P34969 whole entry)": "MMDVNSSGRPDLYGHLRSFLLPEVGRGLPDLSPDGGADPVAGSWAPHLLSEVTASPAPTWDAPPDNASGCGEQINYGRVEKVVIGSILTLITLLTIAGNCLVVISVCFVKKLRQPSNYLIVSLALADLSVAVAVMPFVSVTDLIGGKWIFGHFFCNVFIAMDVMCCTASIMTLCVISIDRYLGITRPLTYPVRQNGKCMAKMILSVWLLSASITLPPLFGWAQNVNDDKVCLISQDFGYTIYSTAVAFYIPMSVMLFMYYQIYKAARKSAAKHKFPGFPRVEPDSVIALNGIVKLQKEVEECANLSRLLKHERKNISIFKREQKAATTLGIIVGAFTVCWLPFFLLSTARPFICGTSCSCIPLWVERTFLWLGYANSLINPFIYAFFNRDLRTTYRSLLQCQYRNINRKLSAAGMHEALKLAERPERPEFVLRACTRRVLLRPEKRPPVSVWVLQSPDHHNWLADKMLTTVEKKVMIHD", "assay": "Antagonist activity at recombinant human 5-HT7 receptor expressed in CHO cells assessed as inhibition of serotonin-induced cAMP accumulation at 10 uM after 30 mins by HTRF method relative to control", "type": "functional, cell-based"}, "Liver": {"tested_on": "Liver", "assay": "Metabolic stability in human liver microsomes assessed per mg protein", "type": "ADME, microsome", "procedure,_shortened": "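Metabolic stability measured as turnover in human liver microsomes.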"}, "Rattus norvegicus [25]": {"tested_on": "Rattus norvegicus", "assay": "Unbound clearance in rat at 0.5 mg/kg, iv", "type": "ADME, organism-based", "conditions": "in vivo"}, "Rattus norvegicus [26]": {"tested_on": "Rattus norvegicus", "assay": "Toxicity in iv dosed rat for 7 days", "type": "organism-based", "conditions": "in vivo, 168 h", "procedure,_shortened": "(§2)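 Exploratory 7-day intravenous toxicology studies in rat and dog; margins expressed over total plasma AUC relative to projected exposure at a 200 μg human lung dose.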"}, "[27]": {"assay": "Drug metabolism in human liver microsomes assessed as UGT-mediated compound glucuronidation per mg protein in presence of microsomal activator Brij58 and cofactor UDPGA", "type": "ADME", "procedure,_shortened": "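Human liver microsomes supplemented with the activator Brij58 and cofactor UDPGA, NADPH omitted, to measure phase II glucuronidation turnover.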"}, "Mus musculus [28]": {"tested_on": "Mus musculus", "assay": "In vivo inhibition of JAK1/JAK2 in […] dosed Balb/c mouse assessed as inhibition of IL-6 induced STAT3 phosphorylation in lungs pretreated for 15 mins followed by IL-6 stimulation measured after 30 mins by ELISA", "type": "functional", "procedure,_shortened": "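Intratracheal dosing in mouse, then IL-6 given i.t.; phosphorylated STAT3 quantified in lung. Percent inhibition ± 95% CI from the difference in geometric means between vehicle/IL-6 and vehicle/saline groups; N = 6.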"}, "Canis familiaris [29]": {"tested_on": "Canis familiaris", "assay": "Toxicity in iv dosed dog for 7 days", "type": "organism-based, Canis lupus familiaris", "conditions": "in vivo, 168 h", "procedure,_shortened": "as §2"}, "[30]": {"molecular_target": "Tyrosine-protein kinase Lck (Homo sapiens) (UniProt P06239)", "sequence (P06239 2-509 limits assumed)": "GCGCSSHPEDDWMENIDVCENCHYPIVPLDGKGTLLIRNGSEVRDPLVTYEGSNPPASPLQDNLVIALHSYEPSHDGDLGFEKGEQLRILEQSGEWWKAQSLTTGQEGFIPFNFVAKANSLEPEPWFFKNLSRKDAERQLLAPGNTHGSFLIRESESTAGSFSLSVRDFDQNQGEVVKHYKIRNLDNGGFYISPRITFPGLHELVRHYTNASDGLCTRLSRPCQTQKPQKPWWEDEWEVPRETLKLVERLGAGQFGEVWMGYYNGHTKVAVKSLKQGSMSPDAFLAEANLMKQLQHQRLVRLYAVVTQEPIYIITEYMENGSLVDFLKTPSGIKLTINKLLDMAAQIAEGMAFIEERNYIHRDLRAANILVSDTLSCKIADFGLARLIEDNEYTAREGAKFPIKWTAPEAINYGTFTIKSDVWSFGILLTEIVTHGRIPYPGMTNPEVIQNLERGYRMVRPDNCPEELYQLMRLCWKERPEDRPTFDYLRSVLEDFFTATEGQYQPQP", "assay": "Inhibition of recombinant human Lck kinase expressed in insect Sf21 cells at 10 uM using Ulight-Poly GAT[EAY(1:1:1)]n as substrate after 10 mins by LANCE assay", "procedure,_shortened": "as §1"}},
  "note": "Active and inactive are the calls of the source. The rule behind the calls is not given here.",
  "data": [
    {"smiles": "CCc1cc(O)c(F)cc1-c1ccc2c(-c3nc4c([nH]3)CCN(C(=O)c3cnc(N5CCCCC5)cn3)C4)n[nH]c2c1", "values": [
      {"measurement": "inhibition", "setting": "[1]", "value": "> 50", "unit": "%"},
      {"measurement": "inhibition", "setting": "[2]", "value": "> 50", "unit": "%"},
      {"measurement": "CL", "setting": "Canis familiaris [3]", "value": 18, "unit": "mL/min/kg"},
      {"measurement": "Stability", "setting": "[4]", "value": "Stable"},
      {"measurement": "Vd", "setting": "[5]", "value": 0.8, "unit": "L/kg"},
      {"measurement": "half-life", "setting": "[6]", "value": 2.1, "unit": "h"},
      {"measurement": "fraction unbound at 0.5 h", "setting": "[7]", "value": "≤ 0.001"},
      {"measurement": "T1/2", "setting": "Janus Kinase (JAK)", "value": "> 6", "unit": "h"},
      {"measurement": "inhibition (INH)", "setting": "Mus musculus [8]", "value": 48, "unit": "%"},
      {"measurement": "half-life", "setting": "[9]", "value": 2, "unit": "h"},
      {"measurement": "Activity", "setting": "Mus musculus [10]", "value": "Non-Toxic"},
      {"measurement": "fIC50", "setting": "[11]", "value": 5.2, "unit": "nM"},
      {"measurement": "inhibition", "setting": "[12]", "value": "> 50", "unit": "%"},
      {"measurement": "fIC50", "setting": "JAK2/JAK1 (Homo sapiens)", "value": 2.1, "unit": "nM"},
      {"measurement": "Vd", "setting": "[13]", "value": 1, "unit": "L/kg"},
      {"measurement": "Stability", "setting": "[14]", "value": "Stable"},
      {"measurement": "inhibition", "setting": "Mus musculus [15]", "value": "inactive"},
      {"measurement": "bioavailability", "setting": "[16]", "value": "< 5", "unit": "%"},
      {"measurement": "CL", "setting": "Rattus norvegicus [17]", "value": 48, "unit": "mL/min/kg"},
      {"measurement": "IC50", "setting": "[18]", "value": 23.1, "unit": "nM"},
      {"measurement": "inhibition", "setting": "[19]", "value": "> 50", "unit": "%"},
      {"measurement": "logD", "setting": "[20]", "value": 3.9},
      {"measurement": "inhibition", "setting": "Rattus norvegicus [21]", "value": "> 50", "unit": "%"},
      {"measurement": "Activity", "setting": "Rattus norvegicus [22]", "value": "Non-Toxic"},
      {"measurement": "inhibition", "setting": "[23]", "value": "> 50", "unit": "%"},
      {"measurement": "inhibition", "setting": "[24]", "value": "> 50", "unit": "%"},
      {"measurement": "Stability", "setting": "Liver", "value": 101, "unit": "µL/min"},
      {"measurement": "CL free", "setting": "Rattus norvegicus [25]", "value": "> 48000", "unit": "mL/min/kg"},
      {"measurement": "Activity", "setting": "Rattus norvegicus [26]", "value": "Non-Toxic"},
      {"measurement": "Drug metabolism", "setting": "[27]", "value": 129, "unit": "µL/min"},
      {"measurement": "ED50", "setting": "Mus musculus [28]", "value": 3, "unit": "µg"},
      {"measurement": "inhibition", "setting": "Mus musculus [28]", "value": "Dose-dependent effect"},
      {"measurement": "Activity", "setting": "Canis familiaris [29]", "value": "Non-Toxic"},
      {"measurement": "inhibition", "setting": "[30]", "value": "> 50", "unit": "%"}
    ]}
  ]
}
